Calb FLC – C. albicans growth modulation with fluconazole. C. albicans CaCi-2 (fluconazole-resistant clinical isolate) + fluconazole, Alamar Blue growth, 48 h. growth inhibition, % (test concentration not listed). actives 0.57% (n = 300,000). AID 1979;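 active means growth inhibition above about 58% in most replicates, limit read from the data, passing the limit was not always enough; inconclusive means exactly half the replicates above a set limit; inactive means most replicates below a set limit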;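 further: all wells also contain fluconazole at 8 µg/ml as a sub-toxic cotreatment; 0% = median of DMSO wells and 100% = median of geldanamycin control wells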
Mdm2 MdmX PPI – human Mdm2/MdmX binding inhibition; SaOS-2 split-luciferase Mdm2/MdmX complementation, luminescence; inhibition, % at 8 µM; actives 3% (n = 330,000);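 active means inhibition of at least 50% at 8 µM in the primary screen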
Target sequence (O15151 whole entry, looked up): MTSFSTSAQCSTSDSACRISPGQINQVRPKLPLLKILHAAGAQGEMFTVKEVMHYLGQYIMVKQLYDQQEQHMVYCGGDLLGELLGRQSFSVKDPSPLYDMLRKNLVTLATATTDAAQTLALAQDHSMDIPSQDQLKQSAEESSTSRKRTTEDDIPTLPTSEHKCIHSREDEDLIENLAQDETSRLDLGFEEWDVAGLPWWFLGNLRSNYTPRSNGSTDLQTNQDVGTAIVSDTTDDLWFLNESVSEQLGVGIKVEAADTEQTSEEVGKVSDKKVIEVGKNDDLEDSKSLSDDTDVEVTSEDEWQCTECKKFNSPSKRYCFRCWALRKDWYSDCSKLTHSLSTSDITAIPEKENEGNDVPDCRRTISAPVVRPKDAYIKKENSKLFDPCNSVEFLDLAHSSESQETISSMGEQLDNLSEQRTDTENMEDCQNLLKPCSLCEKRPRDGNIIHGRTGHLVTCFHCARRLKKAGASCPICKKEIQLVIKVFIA
Target sequence (Q00987 whole entry, looked up): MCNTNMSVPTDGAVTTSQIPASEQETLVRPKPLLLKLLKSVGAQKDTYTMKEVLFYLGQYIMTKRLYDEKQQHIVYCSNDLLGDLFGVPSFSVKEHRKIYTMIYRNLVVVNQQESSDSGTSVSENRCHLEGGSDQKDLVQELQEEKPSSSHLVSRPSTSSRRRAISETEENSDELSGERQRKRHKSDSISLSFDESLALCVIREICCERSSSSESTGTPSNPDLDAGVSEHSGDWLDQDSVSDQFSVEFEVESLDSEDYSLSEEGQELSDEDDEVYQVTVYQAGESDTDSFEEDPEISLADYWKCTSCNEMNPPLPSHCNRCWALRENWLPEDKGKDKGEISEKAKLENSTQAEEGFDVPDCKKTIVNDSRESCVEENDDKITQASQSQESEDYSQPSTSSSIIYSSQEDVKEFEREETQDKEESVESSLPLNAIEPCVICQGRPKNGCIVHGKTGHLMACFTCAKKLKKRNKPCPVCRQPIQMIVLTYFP
CSC inhib – cancer stem cell inhibition | cancer stem cell-like cells viability, luminescence | inhibition, % at 7.5 µM | actives 1.1% (n = 300,000) | AID 2717; in the data active means inhibition above about 75%; inconclusive means no clear call, values can overlap the other calls; tested in HMLE shEcad cells
T cruzi inh – T. cruzi replication inhibition; T. cruzi beta-gal in NIH3T3, luminescence, 90 h; inhibition, % (no concentration beside the values); actives 1.4% (n = 300,000); AID 1885;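 active means mean inhibition across valid replicates above about 55%, limit read from the data; inconclusive means mean below that limit but half or more replicates reach it; inactive means mean below it, under half of replicates reach it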;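 further: signal also drops with host cell toxicity which is not excluded here; 0% = plate median of DMSO wells and 100% = zero luminescence signal; higher percent means less beta-gal luminescence so fewer parasites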
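Incubation – ≥90 h infection period, 3 h prior cell attachment · System – NIH/3T3 fibroblasts plus reporter T. cruzi · Doses – compound pinned at 50 nL/well, DMSO · Read-out basis – percent inhibition of parasite-derived β-gal signal · Signal – luminescent β-galactosidase signal after 60 min lysis · Also added – 5000 T. cruzi trypomastigotes/well · Medium – Low-serum DMEM with 2% FBS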
Beta cell apopt – blocks beta cell apoptosis | INS-1E cytokine-induced death, ATP luminescence, 48 h; percent of positive-control rescue, neutral wells zero | protection from apoptosis, % (concentration not given with the values) | actives 0.8% (n = 300,000);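 active means Every replicate reaches about 75%, or at least half do and their mean reaches it too, limit read from the data; inconclusive means At least half of replicates reach the limit but their mean does not; inactive means Under half of replicates reach the limit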;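 further: 0% = cytokine-treated negative control wells and 100% = positive control rescue; higher means more ATP so stronger rescue from cytokine killing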
SKKanGAS inh – inhibitors of SKKanGAS S. pyogenes growth in kanamycin (SK-promoter or general growth effect); inhibition, % at 7.5 µM; actives 1.3% (n = 300,000); BacTiter-Glo, 6 h;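 active means mean replicate score, as percent of positive control median, at least 50; inconclusive means mean below 50 but one replicate at or above 50; inactive means mean and every replicate below 50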;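 further: strain carries kanamycin resistance gene driven by streptokinase promoter and grows in 40 µg/ml kanamycin; loss of luminescence reflects streptokinase promoter inhibition or plain growth inhibition; 0% = median of DMSO wells and 100% = positive control at its reference dose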
* hit, by the source's call; ? = inconclusive; / = not tested or not shown. Rows were chosen to be rich in hits. Some 5.7% of all compounds tested hit in one or more screens of this group.

SMILES	Calb FLC	Mdm2 MdmX PPI	CSC inhib	T cruzi inh	Beta cell apopt	SKKanGAS inh
S=c1[nH]nc(C2CCCCC2)n1/N=C/c1ccccc1Cl	37.2	8.6	/	-1.5	/	18.1
CC(C)CC(NC(=O)C(CC(C)C)NC(=O)C(Cc1ccc(OCc2ccccc2)cc1)NC(=O)OC(C)(C)C)C(N)=O (stereo not given)	7.5	-52.1	3.4	-5.9	-14.0	4.1
COc1ccc2[nH]c(=O)c(CN(Cc3ccco3)C(c3nnnn3Cc3ccccc3)C(C)C)cc2c1 (stereo not given)	13.1	10.9	20.9	75.5*	-1.3	18.1
O=C(N/N=C(\c1ccccc1)c1cccnc1)c1cc(O)ccc1O	6.9	-0.2	-3.5	65.3*	-17.7	1.4
Cc1ccc(N(CC(=O)NC2CCCC2)C(=O)CNC(=O)c2cccs2)cc1F	4.6	-40.8	-6.8	23.8	2.2	-1.2
CC1CCN(C(=O)C(=O)c2cn(CC(=O)N3CCCCCC3)c3ccccc23)CC1	-10.5	17.6	/	54.9*	5.3	15.4
c1coc(C2=NCCc3ccccc32)c1	-5.6	15.6	1.5	-12.4	/	-16.5
c1ccc(CSc2ncccn2)cc1	-17.3	-11.3	-2.5	-10.9	-2.0	-3.2
CC(=O)Nc1nc(-c2ccc3c(c2)CCN3S(C)(=O)=O)cs1	3.9	-18.0	0.5	-8.4	/	-0.5
CCCCn1c2ccc(F)cc2c2nnc(SCCN3CCCCC3)nc21	10.4	-5.6	/	58.8*	/	-0.4
O=c1cc(-c2ccccc2)nc2c(-c3ccccc3)c(C(F)(F)F)[nH]n12	3.5	16.8	89.9*	-6.9	/	56.0*
CCCCC(CCC(=O)O)(C(=O)OCC)c1csc(Nc2ccc(C)cc2)n1 (stereo not given)	-0.5	20.5	-0.3	-11.6	-10.6	7.5
Cc1cc(NC(=O)Cn2cnc3c(nnn3-c3ccc(C)c(Cl)c3)c2=O)no1	-26.2	42.6	-8.7	-8.4	-3.5	-3.2
N=c1c2c(n(Cc3ccc(F)cc3)c3c1CCC3)CCCC2	-25.0	33.8	-3.4	63.3*	23.2	9.9
COc1ccc(CNN2CCCCC2C(=O)Nc2ccc(OC)c(OCC(C)C)c2)cc1OC (stereo not given)	-4.3	17.8	-11.7	57.5*	-0.4	-2.5
CC(=O)Nc1ccc(-c2sc(Nc3cccc4ccccc34)n[n+]2-c2ccccc2)cc1	-5.1	-1.1	2.6	46.2	-9.5	3.5
N#Cc1cccc(S(=O)(=O)N2CCN(c3ccnc4cc(Cl)ccc34)CC2)c1	33.4	31.4	-0.1	29.4	12.2	0.8
Cc1ccc(NC2CCCN(C(=O)CSc3ccccn3)C2)cc1C (stereo not given)	-0.5	-1.0	3.9	5.9	-1.8	-4.9
Cc1cccc(Cc2cnc(NC(=O)c3ccc(C)o3)s2)c1	1.0	-97.4	-2.2	-32.9	-2.9	77.1*
CN(C)c1ccc(C(C(=O)NC2CCCC2)N(C(=O)c2csnn2)C2CC2)cc1 (stereo not given)	-9.8	-4.6	-10.2	12.8	3.3	8.2
COc1ccc(NC(=O)C2CC3CCC2C3)c(OC)c1 (stereo not given)	10.5	13.5	/	2.3	/	-1.6
Cc1cccc(C)c1-n1cccc1/C=C1\SC(=S)N(c2cccc(C(=O)O)c2)C1=O	60.5	42.1	30.9	9.3	4.3	111.2*
O=C(NC1CCCCCC1)c1ccc[nH]c1=S	-7.5	-5.1	3.0	58.2*	-3.9	5.7
CC(C)=CCc1c(O)ccc(C2COc3c(CC=C(C)C)c(O)cc(O)c3C2=O)c1O (stereo not given)	17.3	9.0	-4.6	-11.3	-5.1	51.0*
CC(C)NS(=O)(=O)c1ccc(NCCCn2ccnc2)c([N+](=O)[O-])c1	-14.8	1.6	-2.4	3.9	-0.2	-0.2
SMILES	Calb FLC	Mdm2 MdmX PPI	CSC inhib	T cruzi inh	Beta cell apopt	SKKanGAS inh
C/C(=N\OC(=O)NC1CCCCC1)c1sc(-c2ccccc2)nc1C	-7.1	-13.3	49.9	58.0*	10.8	2.0
O=C(N/N=C/c1ccc(F)cc1)c1cc(-c2ccccn2)nc2ccccc12	/	9.2	/	/	/	/
COC(=O)c1cc(NC(=O)CN2C(=O)C(=O)N(C3CCCC3)C2=O)cc(C(=O)OC)c1	/	1.9	-2.1	/	1.3	/
Cc1c(C(=O)Nc2cc(S(=O)(=O)N3CCOCC3)ccc2N2CCOCC2)oc2ccccc12	-12.5	29.9	7.7	74.7*	12.7	8.7
CCN(c1ccccc1)S(=O)(=O)c1ccc(N2CCN(c3ccccc3O)CC2)nc1	/	1.7	5.1	/	15.0	/
COc1ccc([C@H]2/C=C\CN(S(=O)(=O)c3ccc4ccccc4c3)[C@@H](C)C(=O)N2Cc2ccc(F)cc2)cc1	2.8	15.7	12.8	59.2*	9.8	3.4
COc1ccc(/C=C/C(=O)OCC(=O)Nc2ccc3c(c2)OCO3)cc1	/	-4.5	-6.3	/	-6.1	/
CC(=O)C1=C(c2ccccc2)NC(=S)NC1c1cc(Cl)c(OC(C)C)c(Cl)c1 (stereo not given)	18.4	30.2	31.3	60.9*	-3.0	20.8
CCn1c(CCl)nc2cc(S(=O)(=O)N3CCOCC3)ccc21	/	43.0	-2.5	/	-2.0	/
Fc1ccc(OCCCCCn2ccnc2)cc1	2.9	-12.3	20.9	55.1*	-2.4	-2.7
CCCOc1ccc2c3c(c(=O)oc2c1OCCC)CCCC3	0.3	-1.2	/	14.5	99.9*	-8.7
CCOc1cc(CN2CCCC(CNC(=O)c3ccc(F)cc3)C2)ccc1OC (stereo not given)	-4.7	20.8	-4.6	60.6*	-6.8	-18.5
COc1cc(NC(=O)CSc2ncnc3sc4c(c23)CCCC4)c(C(=O)O)cc1OC	0.5	-4.0	-10.6	-9.8	-6.6	54.9*
Cc1ccc(NC(=O)C(c2ccccc2)N2CCN(CC(=O)NC3CC3)CC2)cc1 (stereo not given)	/	-4.6	/	/	-1.1	/
CC(=O)N1CCN(C(=O)c2cc(S(=O)(=O)N3CCCCC3)ccc2Cl)CC1	6.1	-2.8	-15.4	4.8	/	-13.6
N#CCSc1nc2c(c(=O)n1Cc1ccco1)C1(CCCC1)Cc1ccccc1-2	3.4	27.5	83.0*	36.0	0.1	23.5
Cc1cc(OCC(=O)NNC(=S)NC(=O)c2cccs2)ccc1Cl	103.8*	29.7	3.0	/	4.0	/
C=CC[n+]1c(/C=C/c2ccc(OC(C)=O)c(OC)c2)ccc2ccccc21	-3.3	6.9	-0.8	26.7	27.7	19.7
COC(=O)[C@@]1(Cc2ccc(F)cc2)[C@H]2c3cc(C(=O)N(C)C)n(Cc4ccc(OC)c(OC)c4)c3C[C@H]2CN1C(=O)c1ccccc1	20.6	5.4	-12.1	7.2	-2.5	14.4
COc1cc(OC)c(OC)cc1/C=C1\CC(C)C/C(=C\c2cc(OC)c(OC)cc2OC)C1=O (stereo not given)	1.6	/	12.5	59.1*	13.5	55.6*
COc1cccc(CN(C)C(=O)CN2C(=O)NC(c3ccccc3)(c3ccccc3)C2=O)c1	/	8.5	/	/	/	/
CCc1ccc(S(=O)(=O)/N=C2\C=CC(=O)c3ccccc32)cc1	/	37.3	40.5	1.8	9.0	/

Screening results: PubChem, several laboratories
